EC80 and Activity data for 20 molecules are collected here from ChEMBL document CHEMBL2016502, “Synthesis and fungicidal activity of tubulin polymerisation promoters. Part 2: pyridazines” (2012).

In general, EC80 refers to the concentration needed for an effect of 80%.

Values after ≈ are worked out from the molar mass of the structure shown. Active and inactive are the calls of the source. The calls are words filed in the database; no cut-off is given here. Where only a bound is given, the exact number is not on record here.

In one assay the test system is Alternaria solani. The experiment in a line: Antifungal activity against Alternaria solani infected in tomato plant assessed as leaf area with disease after 2 days relative to control. In kind it is functional. Conditions: 48 h. The essentials:
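Four-week-old tomato plants (cv. Roter Gnom) were sprayed in a chamber with formulated compound diluted in water. Plants were spray-inoculated with a spore suspension 2 days later and held in a greenhouse at 22/18 °C (day/night) and 95% rh.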

The next assay has as its system Zymoseptoria tritici. The experiment in a line: Antifungal activity against Mycosphaerella graminicola infected in wheat plant assessed as decrease in wheat leaf blotch relative to control. Type of assay: functional. The essentials:
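Wheat plants (cv. Riband, two weeks old) were treated in a spray chamber with formulated compound diluted in water and spray-inoculated with spores 1 day later. They were incubated for 1 day at 22/21 °C (day/night) and 95% rh, then kept in a greenhouse at 22/21 °C and 70% rh. Efficacy was scored 16–19 days after application, against diseased untreated checks.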

A further assay deals with Botrytis cinerea. The experiment in a line: Antifungal activity against Botrytis cinerea infected tomato plant assessed as leaf area with disease after 2 days relative to control. Type of assay: functional. Particulars: 48 h. In short, it runs like this: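 Tomato plants (cv. Roter Gnom, four weeks old) received a spray-chamber application of formulated compound in water. A spore suspension was sprayed on 2 days after treatment. Plants were incubated in a greenhouse at 20 °C and 95% rh. Diseased leaf area (%) was assessed 5–6 days after application, when untreated checks were adequately diseased.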

The next assay addresses Tubulin (Sus scrofa) (UniProt P02554+P02550). The experiment in a line: Induction of porcine tubulin polymerization at 0.24 to 20 ppm by spectrophotometric analysis. Type of assay: protein assay. The essentials: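 Compound was added at reaction start at 20, 2.2 and 0.24 ppm from a 0.2 mM DMSO solution. The reaction was started at 37 °C and followed by absorbance at 340 nm. Paclitaxel served as positive control and DMSO as negative control.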

Chain of Tubulin (Sus scrofa) (P02550 whole entry, looked up): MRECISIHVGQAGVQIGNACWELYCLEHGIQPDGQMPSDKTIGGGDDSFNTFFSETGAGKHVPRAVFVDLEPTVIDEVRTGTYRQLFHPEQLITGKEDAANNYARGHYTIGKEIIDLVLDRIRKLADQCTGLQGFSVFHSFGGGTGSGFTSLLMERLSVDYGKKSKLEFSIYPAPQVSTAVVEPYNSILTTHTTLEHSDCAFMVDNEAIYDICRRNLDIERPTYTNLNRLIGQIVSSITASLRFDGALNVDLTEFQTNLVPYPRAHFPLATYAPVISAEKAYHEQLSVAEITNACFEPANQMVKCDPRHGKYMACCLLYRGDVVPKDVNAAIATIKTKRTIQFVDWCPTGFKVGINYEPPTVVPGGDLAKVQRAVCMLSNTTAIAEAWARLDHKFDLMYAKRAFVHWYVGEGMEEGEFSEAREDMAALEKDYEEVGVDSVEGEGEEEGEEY
Chain of Tubulin (Sus scrofa) (P02554 whole entry, looked up): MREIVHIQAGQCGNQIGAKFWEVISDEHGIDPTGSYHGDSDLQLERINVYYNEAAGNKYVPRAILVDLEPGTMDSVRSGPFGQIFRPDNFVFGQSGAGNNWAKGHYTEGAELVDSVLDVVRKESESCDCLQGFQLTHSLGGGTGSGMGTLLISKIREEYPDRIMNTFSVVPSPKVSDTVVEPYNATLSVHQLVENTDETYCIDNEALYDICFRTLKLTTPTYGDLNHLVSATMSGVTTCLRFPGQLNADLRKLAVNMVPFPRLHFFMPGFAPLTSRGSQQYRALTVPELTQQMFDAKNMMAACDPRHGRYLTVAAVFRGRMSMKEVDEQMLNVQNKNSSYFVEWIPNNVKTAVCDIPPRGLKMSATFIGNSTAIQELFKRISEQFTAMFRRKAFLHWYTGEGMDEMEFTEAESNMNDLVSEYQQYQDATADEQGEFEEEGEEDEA

In the case of `Cc1nnc(O)c(-c2c(F)cc(F)cc2F)c1-c1ccc(Cl)cc1`, the concentration for an effect of 80% (EC80) with Alternaria solani, in the assay with Zymoseptoria tritici and in the assay on Botrytis cinerea was > 200 µg/mL in each case.
Take `Cc1nnc(F)c(-c2c(F)cc(F)cc2F)c1-c1ccc(Cl)cc1`: the EC80 came to 17 µg/mL (≈ 48.2 µM) with Alternaria solani, 191 µg/mL (≈ 542 µM) in the assay with Zymoseptoria tritici and 8 µg/mL (≈ 22.7 µM) in the assay with Botrytis cinerea.
Consider `CC(=O)O[C@H]1C(=O)[C@@]2(C)[C@H]([C@H](OC(=O)c3ccccc3)[C@]3(O)C[C@H](OC(=O)[C@H](O)[C@@H](NC(=O)c4ccccc4)c4ccccc4)C(C)=C1C3(C)C)[C@]1(OC(C)=O)CO[C@@H]1C[C@@H]2O`, for which, on Tubulin (Sus scrofa), the outcome was Active.
Turning to `Cc1nnc(Cl)c(-c2c(F)cc(F)cc2F)c1-c1ccc(Cl)s1`, the EC80 in the assay with Alternaria solani is 49 µg/mL (≈ 131 µM); in the assay on Zymoseptoria tritici it was 41 µg/mL (≈ 109 µM); in the assay on Botrytis cinerea, 25 µg/mL (≈ 66.6 µM). Besides, the result on Tubulin (Sus scrofa) was Active.
As to `C#Cc1ccc(-c2c(C)nnc(Cl)c2-c2c(F)cc(F)cc2F)cc1`, the concentration for an effect of 80% (EC80) in the assay with Alternaria solani was determined as 1 µg/mL (≈ 2.79 µM); in the assay with Zymoseptoria tritici it was 1 µg/mL (≈ 2.79 µM); in the assay with Botrytis cinerea it was 3 µg/mL (≈ 8.36 µM).
For the molecule `Cc1nnc(Cl)c(-c2c(F)cc(F)cc2F)c1-c1ccc2ccccc2n1`, the concentration for an effect of 80% (EC80) was determined as 4 µg/mL (≈ 10.4 µM) in the assay with Alternaria solani, 5 µg/mL (≈ 13 µM) in the assay with Zymoseptoria tritici and 1 µg/mL (≈ 2.59 µM) in the assay with Botrytis cinerea.
For `COc1nnc(C)c(-c2ccc(Cl)cc2)c1-c1c(F)cc(F)cc1F`, in that order: 57 µg/mL (≈ 156 µM), 53 µg/mL (≈ 145 µM) and 97 µg/mL (≈ 266 µM).
On to `COc1nnc(Cl)c(-c2c(F)cc(F)cc2F)c1-c1ccc(Cl)cc1`, for which the EC80 in the assay with Alternaria solani stood at 92 µg/mL (≈ 239 µM); in the assay with Zymoseptoria tritici, 14 µg/mL (≈ 36.3 µM); in the assay on Botrytis cinerea, 58 µg/mL (≈ 151 µM).
For `CSc1nnc(Cl)c(-c2c(F)cc(F)cc2F)c1-c1ccc(Cl)cc1`, in that order: 42 µg/mL (≈ 105 µM), 90 µg/mL (≈ 224 µM) and 124 µg/mL (≈ 309 µM).
For the molecule `Cc1nnc(C)c(-c2c(F)cc(F)cc2F)c1-c1ccc(Cl)cc1`, the EC80 in the assay with Alternaria solani is 18 µg/mL (≈ 51.6 µM); with Zymoseptoria tritici, 14 µg/mL (≈ 40.1 µM); in the assay with Botrytis cinerea, 4 µg/mL (≈ 11.5 µM).
Turning to `COc1cc(F)c(-c2c(Cl)nnc(C)c2-c2ccc(Cl)nc2)cc1F`, the 80% effect concentration (EC80) with Alternaria solani was 19 µg/mL (≈ 49.7 µM); in the assay with Zymoseptoria tritici it was 46 µg/mL (≈ 120 µM); in the assay on Botrytis cinerea, 23 µg/mL (≈ 60.2 µM).
With `Cc1nnc(Cl)c(-c2c(F)cccc2F)c1-c1ccc(Cl)nc1`, the EC80 with Alternaria solani turned out to be 54 µg/mL (≈ 153 µM); in the assay on Zymoseptoria tritici, 60 µg/mL (≈ 170 µM); with Botrytis cinerea it was 78 µg/mL (≈ 221 µM).
For the molecule `Cc1nnc(Cl)c(-c2c(F)cc(F)cc2F)c1-c1ccc(Cl)nc1`, the EC80 turned out to be 2 µg/mL (≈ 5.4 µM) with Alternaria solani, 1 µg/mL (≈ 2.7 µM) with Zymoseptoria tritici and 1 µg/mL (≈ 2.7 µM) in the assay on Botrytis cinerea.
`COc1cc(F)c(-c2c(Cl)nnc(C)c2-c2ccc(Cl)nc2)c(F)c1`: the EC80 is 1 µg/mL (≈ 2.62 µM) in the assay with Alternaria solani, 3 µg/mL (≈ 7.85 µM) in the assay on Zymoseptoria tritici and 1 µg/mL (≈ 2.62 µM) in the assay on Botrytis cinerea.
Regarding `COc1cc(F)cc(F)c1-c1c(Cl)nnc(C)c1-c1ccc(Cl)nc1`, the 80% effect concentration (EC80) was 17 µg/mL (≈ 44.5 µM) with Alternaria solani, 95 µg/mL (≈ 249 µM) with Zymoseptoria tritici and > 200 µg/mL with Botrytis cinerea.
Turning to `Cc1nnc(Cl)c(-c2ncc(Cl)cc2Cl)c1-c1ccc(Cl)nc1`, the concentration for an effect of 80% (EC80) in the assay on Alternaria solani worked out at 33 µg/mL (≈ 85.5 µM); in the assay on Zymoseptoria tritici, 9 µg/mL (≈ 23.3 µM); in the assay on Botrytis cinerea, 15 µg/mL (≈ 38.9 µM).
For `Fc1cc(F)c(-c2c(Cl)nnc(Cl)c2-c2ccc(Cl)cc2)c(F)c1`, in that order: 134 µg/mL (≈ 344 µM), 96 µg/mL (≈ 246 µM) and 127 µg/mL (≈ 326 µM).
`Cc1nnc(Cl)c(-c2c(F)cc(F)cc2F)c1Cc1ccccc1`: the concentration for an effect of 80% (EC80) with Alternaria solani turned out to be 56 µg/mL (≈ 161 µM); with Zymoseptoria tritici, 50 µg/mL (≈ 143 µM); with Botrytis cinerea, 77 µg/mL (≈ 221 µM).
Turning to `Cc1nnc(Cl)c(-c2c(F)cc(F)cc2F)c1-c1ccc(Cl)cc1`, the EC80 with Alternaria solani came to 2 µg/mL (≈ 5.42 µM); in the assay with Zymoseptoria tritici, 2 µg/mL (≈ 5.42 µM); in the assay with Botrytis cinerea, 6 µg/mL (≈ 16.3 µM).
In the case of `CN(C)c1nnc(Cl)c(-c2c(F)cc(F)cc2F)c1-c1ccc(Cl)cc1`, the EC80 with Alternaria solani came to 16 µg/mL (≈ 40.2 µM); in the assay with Zymoseptoria tritici it was 6 µg/mL (≈ 15.1 µM); in the assay with Botrytis cinerea, 40 µg/mL (≈ 100 µM).
